According to ChEMBL document CHEMBL1154607, “Searching for new cures for tuberculosis: design, synthesis, and biological evaluation of 2-methylbenzothiazoles” (J Med Chem, 2009):
≈ marks a conversion by molar mass, not a printed value.

Columns and labels:
[1] = tested on: Mycobacterium tuberculosis; assay: Antimycobacterial activity against Mycobacterium tuberculosis H37Rv after 7 days by microplate alamar blue assay; assay type: functional; details: 168 h
Method in brief: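 M. tuberculosis H37Rv growth inhibition was read by microplate Alamar blue assay (MABA). The value is reported as the minimum inhibitory concentration (MIC), in μM.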

[2] = Cytotoxicity against african green monkey Vero cells after 72 hrs; assay type: cell-based; details: chlorocebus sabaeus, read-out: MIC
Method in brief: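 Toxicity was tested in Vero cells, and the value is reported as IC50 in μM.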

[3] = tested on: Trypanosoma brucei rhodesiense; assay: Antimicrobial activity against Trypanosoma brucei rhodesiense STIB 900 trypomastigote forms; assay type: functional, organism-based
Trypanosoma cruzi = assay: Antimicrobial activity against Trypanosoma cruzi Tulahuen C2C4 amastigote forms infected in rat L6 cells; assay type: functional, organism-based
Leishmania donovani = assay: Antimicrobial activity against Leishmania donovani MHOM/ET/67/L82 axenic amastigote forms; assay type: functional, organism-based
Plasmodium falciparum = assay: Antimicrobial activity against chloroquine and pyrimethamine-resistant Plasmodium falciparum K1 in erythrocytes; assay type: functional, organism-based

Row | Compound | MIC [1] [µM] | MCC at 72 h [2] [µM] | IC50 [3] [µM] | IC50 (Trypanosoma cruzi) [µM] | IC50 (Leishmania donovani) [µM] | IC50 (Plasmodium falciparum) [µM]
1 | Cc1nc2cc(OCc3cc(C(=O)N4CCN(C)CC4)no3)ccc2s1 | > 128 | > 128 |  |  |  | 
2 | COC(=O)[C@H](CCSC)NC(=O)c1cc(COc2ccc3sc(C)nc3c2)on1 | 3.7 (≈ 1.61 µg/mL) | > 128 |  |  |  | 
3 | COC(=O)[C@@H](NC(=O)c1cc(COc2ccc3sc(C)nc3c2)on1)c1ccccc1Cl | 15.5 (≈ 7.31 µg/mL) | > 128 |  |  |  | 
4 | CO[C@H]1/C=C/O[C@@]2(C)Oc3c(C)c(O)c4c(O)c(c(/C=N/N5CCN(C)CC5)c(O)c4c3C2=O)NC(=O)/C(C)=C\C=C\[C@H](C)[C@H](O)[C@@H](C)[C@@H](O)[C@@H](C)[C@H](OC(C)=O)[C@@H]1C [RIFAMPIN] | 0.1 (≈ 0.0823 µg/mL) | 127 |  |  |  | 
5 | COC(=O)[C@@H](NC(=O)c1cc(COc2ccc3sc(C)nc3c2)on1)C(C)C | > 128 |  |  |  |  | 
6 | COC(=O)[C@@H](NC(=O)c1nc(COc2ccc3sc(C)nc3c2)cs1)c1ccccc1 | 62.5 (≈ 28.3 µg/mL) |  | 37.5 | 14.5 | 4.44 | 4.86
7 | Cc1nc2cc(OCc3cc(C(=O)NO)no3)ccc2s1 | > 128 |  | 1.85 | 15.9 | 6.06 | 2.76
8 | CCOC(=O)c1cc(COc2ccc3sc(C)nc3c2)on1 | > 128 |  |  |  |  | 
9 | COC(=O)[C@@H](NC(=O)c1cc(COc2ccc3sc(-c4cccc(C(F)(F)F)c4)nc3c2)on1)c1ccccc1 | 59.5 (≈ 33.8 µg/mL) |  |  |  |  | 
10 | Cc1nc2cc(OCc3cc(C(=O)N[C@H](C(=O)NNC(=O)c4ccncc4)c4ccccc4)no3)ccc2s1 | 47.5 (≈ 25.8 µg/mL) |  |  |  |  | 
11 | COC(=O)[C@@H](NC(=O)c1cc(COc2ccc3sc(C)nc3c2)on1)c1ccc(O)cc1 | 15.4 (≈ 6.98 µg/mL) | > 128 | 88.9 | 26.4 | 4.48 | 2.5
12 | Cc1nc2cc(OCc3cc(C(=O)N[C@H](C(=O)NO)c4ccccc4)no3)ccc2s1 | > 128 |  | 0.415 | 6.2 | 3.25 | 1.82
13 | COC(=O)[C@@H](NC(=O)c1cc(CSc2nc3ccccc3s2)on1)c1ccccc1 | 13 (≈ 5.71 µg/mL) | > 128 | 88.9 | 16.9 | 6.03 | > 5
14 | COC(=O)[C@H](Cc1ccccc1)NC(=O)c1cc(COc2ccc3sc(C)nc3c2)on1 | 14.4 (≈ 6.5 µg/mL) | > 128 |  |  |  | 
15 | Cc1nc2cc(OCc3cc(C(=O)N4CCCCC4)no3)ccc2s1 | 120 (≈ 42.7 µg/mL) |  |  |  |  | 
16 | COC(=O)[C@@H](NC(=O)c1cc(COc2nc3ccccc3s2)on1)c1ccccc1 | 15.2 (≈ 6.44 µg/mL) | > 128 | 88.6 | 26.8 | 4.99 | > 5
17 | COC(=O)[C@@H](NC(=O)c1cc(COc2ccc3sc(C)nc3c2)on1)c1ccccc1 | 1.4 (≈ 0.612 µg/mL) | > 128 | 74.2 | > 90 | 27.5 | 3.97
18 | Cc1nc2cc(OCc3cc(C(=O)N4CCNCC4)no3)ccc2s1 | > 128 |  |  |  |  | 
19 | Cc1nc2cc(OCc3cc(C(=O)NNC(=O)c4ccncc4)no3)ccc2s1 | 4.4 (≈ 1.8 µg/mL) | > 128 | 38 | > 90 | > 90 | > 5

Row | Compound | MIC [1] [µM] | MCC at 72 h [2] [µM] | IC50 [3] [µM] | IC50 (Trypanosoma cruzi) [µM] | IC50 (Leishmania donovani) [µM] | IC50 (Plasmodium falciparum) [µM]
20 | COC(=O)c1ccccc1NC(=O)c1cc(COc2ccc3sc(C)nc3c2)on1 | 30.2 (≈ 12.8 µg/mL) | > 128 |  |  |  | 
21 | COC(=O)[C@@H](NC(=O)c1ccc2sc(C)nc2c1)c1ccccc1 | 13 (≈ 4.43 µg/mL) | > 128 |  |  |  | 
22 | COC(=O)[C@@H](NC(=O)c1cc(COc2ccccc2)on1)c1ccccc1 | 3.5 (≈ 1.28 µg/mL) | > 128 | > 90 | 45.9 | 13.5 | > 5
23 | COC(=O)[C@@H](NC(=O)c1cc(COc2ccc3sc(C)nc3c2)on1)c1ccc(OC)cc1 | 12.2 (≈ 5.7 µg/mL) | > 128 |  |  |  | 
24 | COC(=O)[C@@H](NC(=O)c1cc(COc2cccc3sc(C)nc23)on1)c1ccccc1 | 7.4 (≈ 3.24 µg/mL) | > 128 | > 90 | 18.8 | 4.12 | > 5
25 | NNC(=O)c1ccncc1 [ISONIAZID] | 0.5 (≈ 0.0686 µg/mL) | > 128 |  |  |  | 
26 | COC(=O)[C@H](CC(C)C)NC(=O)c1cc(COc2ccc3sc(C)nc3c2)on1 | 3.8 (≈ 1.59 µg/mL) | > 128 | 18.7 | 12.3 | 2.79 | 4.57
27 | Cc1nc2cc(OCc3cc(C(=O)N[C@H](CO)c4ccccc4)no3)ccc2s1 | > 128 |  | 31.2 | > 90 | > 90 | 2.56
28 | Cc1nc2cc(OCc3cc(C(=O)NCc4ccccc4)no3)ccc2s1 | > 128 |  | 86.9 | > 90 | 8.8 | 3.43
29 | Cc1nc2cc(OCc3cc(C(=O)O)no3)ccc2s1 | > 128 |  |  |  |  | 
30 | Cc1nc2cc(OCc3cc(C(=O)N4CCCCO4)no3)ccc2s1 | 7.8 (≈ 2.8 µg/mL) |  |  |  |  | 
31 | COC(=O)[C@@H](NC(=O)c1cc(C)on1)c1ccccc1 | 37 (≈ 10.1 µg/mL) | > 128 | > 90 | > 90 | 56.3 | > 5
32 | Cc1nc2cc(OCc3cc(C(=O)N4CCOCC4)no3)ccc2s1 | > 128 |  |  |  |  | 
33 | Cc1nc2cc(OCc3cc(C(=O)N(C)C)no3)ccc2s1 | > 128 |  |  |  |  | 
34 | CCN(CC)C(=O)c1cc(COc2ccc3sc(C)nc3c2)on1 | > 128 |  |  |  |  | 
35 | COC(=O)[C@H](NC(=O)c1cc(COc2ccc3sc(C)nc3c2)on1)c1ccccc1 | 1.9 (≈ 0.831 µg/mL) | > 128 | 89.5 | 37.5 | 22.3 | 3.33
36 | CCCCCCCCCCCCCCCCOP(=O)([O-])OCC[N+](C)(C)C [MILTEFOSINE] |  |  |  |  | 0.142 | 
37 | O=C(Cn1ccnc1[N+](=O)[O-])NCc1ccccc1 [BENZNIDAZOLE] |  |  |  | 0.521 |  | 
38 | Cc1nc2cc(OCc3cc(C(=O)N[C@H](C(=O)O)c4ccccc4)no3)ccc2s1 | > 128 |  | 89.5 | > 90 | 32.3 | > 5
